Data set [1] in a line: Initial rates of formation of metabolic intermediate Cytochrome P-450 with compound concentration of 30 uM. In kind it is ADME. An outline of the steps: (§1)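 Cross-inhibition in NADPH-supplemented rabbit liver microsomes at 37 °C. Preincubation with amine at 30, 150 or 300 μM while 457-nm complex formation was monitored. Once it plateaued (6–8 min), racemic hydroxylamine was added at 300 μM. Initial rate and plateau extent were read from ΔA457–500 nm vs time, per nmol P-450.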

The nature of data set [2]: Initial rates of formation of metabolic intermediate Cytochrome P-450 with compound concentration of 300 uM. The class given is ADME. An outline of the steps: as §1
The nature of data set [3]: Lag time between the addition of compound (30 uM) and the first appearance of chromophore. The class given is ADME. A digest of the protocol: (§2)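 Rabbit liver microsomes at 2 mg protein/mL with 0.1 mM EDTA, 37 °C, substrate 30 μM. Complex formation started with 0.4 mM NADPH and followed by dual-wavelength absorbance, 457 vs 500 nm. Initial rate is the initial slope, ΔA×10^4 per nmol P-450 per min. Extent is the plateau absorbance. Lag is the time from NADPH addition to first 457-nm chromophore. Triplicate or single runs.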

The nature of data set [4]: Initial rates of formation of metabolic intermediate Cytochrome P-450 at compound concentration of 30 uM. In kind it is ADME. An outline of the steps:
as §2

Data set [5] is described as follows: Extent rates of formation of metabolic intermediate Cytochrome P-450 at compound concentration of 30 uM. In kind it is ADME. A digest of the protocol: as §2
Data set [6] in a line: Initial rates of formation of metabolic intermediate Cytochrome P-450 with compound concentration of 150 uM. In kind it is ADME. An outline of the steps: as §1
Data set [7] addresses T1, Cytochrome P450 2C19 (Homo sapiens, UniProt P33261). Briefly: Inhibitory effect in formation of metabolic intermediate complex between Cytochrome P450 and racemic 2 initially, on pre-incubation with Racemic compound 2 (300 uM) at 300 uM. The class given is ADME, Oryctolagus cuniculus. The settings on record: rabbit.
The target of data set [8] is T1, Cytochrome P450 2C19. Description: Inhibitory effect in formation of metabolic intermediate complex between Cytochrome P450 and racemic compound 2 initially, on pre-incubation with compound at 150 uM. The class given is ADME, Oryctolagus cuniculus. The settings on record: rabbit.
The target in data set [9] is T1, Cytochrome P450 2C19. Briefly: Inhibitory effect in formation of metabolic intermediate complex between Cytochrome P450 and racemic compound 2 at extent, on pre-incubation with compound at 30 uM. The class given is ADME, Oryctolagus cuniculus. The settings on record: rabbit.
Data set [10] has as its target T1, Cytochrome P450 2C19. Description: Apparent binding affinity constant of compound (10.8-60.0) for Cytochrome P450. In kind it is ADME, Oryctolagus cuniculus. The settings on record: read-out: Ks.
Data set [11] concerns the target T1, Cytochrome P450 2C19. Description: Inhibitory effect in formation of metabolic intermediate complex between Cytochrome P450 and racemic compound 2 at extent, on pre-incubation with Racemic 2 (300 uM) at 150 uM. In kind it is ADME, Oryctolagus cuniculus. The settings on record: rabbit.
Data set [12] has as its target T1, Cytochrome P450 2C19. Briefly: Inhibitory effect in formation of metabolic intermediate complex between Cytochrome P450 and racemic compound 2 at extent, on preincubation with compound at 150 uM. In kind it is ADME, Oryctolagus cuniculus. The settings on record: rabbit.
Data set [13] deals with T1, Cytochrome P450 2C19. Description: Inhibitory effect in formation of metabolic intermediate complex between Cytochrome P450 and racemic 2 at extent, on preincubation with Racemic compound 2 (300 uM) at 30 uM. In kind it is ADME, Oryctolagus cuniculus. The settings on record: rabbit. An outline of the steps: as §1
Data set [14] concerns the target T1, Cytochrome P450 2C19. Description: Inhibitory effect in formation of metabolic intermediate complex between Cytochrome P450 and racemic compound 2 initially, on preincubation with Racemic compound 2 (300 uM) at 150 uM. The class given is ADME, Oryctolagus cuniculus. The settings on record: rabbit. A digest of the protocol:
as §1

In data set [15] the target is T1, Cytochrome P450 2C19. Briefly: Inhibitory effect in formation of metabolic intermediate complex between Cytochrome P450 and racemic compound 2 at extent, on pre-incubation with Racemic 2 (300 uM) at 300 uM. The class given is ADME, Oryctolagus cuniculus. The settings on record: rabbit.
The target of data set [16] is T1, Cytochrome P450 2C19. Description: Inhibitory effect in formation of metabolic intermediate complex between Cytochrome P450 and racemic compound 2 initially, on pre-incubation with compound at 300 uM. The settings on record: rabbit. In kind it is ADME, Oryctolagus cuniculus.
A short description of data set [17]: Extent rates of formation of metabolic intermediate Cytochrome P-450 at compound concentration of 3.75-120 uM. In kind it is ADME. A digest of the protocol: (§3)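 Rabbit liver microsomes at 2 mg protein/mL with 0.1 mM EDTA, 37 °C, NADPH-dependent. Substrate tested at several concentrations. ΔA457–500 nm followed against time. Rate is the initial slope per nmol P-450 per min; extent is the plateau absorbance. Runs disturbed by a transient 450-nm species were discarded.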

In data set [18] the target is T1, Cytochrome P450 2C19. Briefly: Inhibitory effect in formation of metabolic intermediate complex between Cytochrome P450 and racemic compound 2 at extent, on pre-incubation with compound at 300 uM. The class given is ADME, Oryctolagus cuniculus. The settings on record: rabbit.
Data set [19] can be described thus: Initial rates of formation of metabolic intermediate Cytochrome P-450 at compound concentration of 3.75-120 uM. In kind it is ADME. An outline of the steps:
as §3

The target in data set [20] is T1, Cytochrome P450 2C19. Description: Inhibitory effect in formation of metabolic intermediate complex between Cytochrome P450 and racemic compound 2 initially, on pre-incubation with compound at 30 uM. In kind it is ADME, Oryctolagus cuniculus. The settings on record: rabbit.

T1 sequence (P33261 whole entry): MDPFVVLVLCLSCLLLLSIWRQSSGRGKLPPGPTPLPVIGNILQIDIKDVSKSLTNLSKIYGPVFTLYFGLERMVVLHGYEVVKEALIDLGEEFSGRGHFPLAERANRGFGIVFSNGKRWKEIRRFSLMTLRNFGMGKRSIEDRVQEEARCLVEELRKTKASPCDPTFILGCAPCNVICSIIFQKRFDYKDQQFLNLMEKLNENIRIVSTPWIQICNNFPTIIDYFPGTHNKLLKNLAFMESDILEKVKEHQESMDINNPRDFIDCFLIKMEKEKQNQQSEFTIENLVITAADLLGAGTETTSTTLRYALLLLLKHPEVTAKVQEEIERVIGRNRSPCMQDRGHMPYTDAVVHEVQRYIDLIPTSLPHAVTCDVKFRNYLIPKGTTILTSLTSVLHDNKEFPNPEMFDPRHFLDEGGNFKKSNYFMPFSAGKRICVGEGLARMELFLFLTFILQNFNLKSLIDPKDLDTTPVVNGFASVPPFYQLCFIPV

As for `COc1cc(C[C@@H](C)N)c(OC)cc1C.COc1cc(C[C@H](C)N)c(OC)cc1C`, the Rate in data set [1] is recorded as 1.8; in data set [2], 1.2; in data set [4], 4.8; in data set [6], 1.6. This molecule also yielded a Lag time in data set [3] of 138 s. Further, the Extent in data set [5] is reported as 30.
`COc1cc(C[C@@H](C)N)c(OC)cc1C`: the Rate was found to be 160 in data set [7]; 6.1 in data set [8]; 5.2 in data set [1]; 5.5 in data set [2]; 17.1 in data set [4]; 183 in [14]. The Rate in data set [16] came out at 5.8; in [19], 17.5; in data set [6], 6.1; in data set [20], 5.2. The Extent in data set [9] is reported as 21; in data set [11], 116; in data set [12] it was 25; in data set [13] it was 131; in data set [15], 105; in [5], 78. Moreover, the Extent in data set [17] and in [18] was 23 throughout. For the same molecule, in [10], the Kd amounted to 18 µM. For the same molecule, the Lag time in [3] is reported as 14 s.

These data come from ChEMBL document CHEMBL1121797, “Studies on chiral interactions of 1-(2,5-dimethoxy-4-methylphenyl)-2-aminopropane and the corresponding N-hydroxy metabolites with cytochrome P-450” (J Med Chem, 1981).
